The list is not random: actives were taken first. Their share in the collection is about 3.2%.
JNK3 blocker = JNK3 (human) kinase inhibition. AID 746. actives 0.61% (n = 60,000). purified JNK3 kinase activity, HTS. inhibition, % at 8 µM. P53779; in the data active means inhibition above about 17%;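 further: 0% = DMSO and 100% = reference inhibitor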
RORA act = activates the human nuclear receptor RORA; P35398; CHO-K1 Gal4-RORA LBD luciferase reporter, luminescence; percent increase over mock-subtracted basal signal; activation, % at 10 µM; actives 1.5% (n = 65,000); AID 560;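 active means activation above the mean of all tested compounds plus 3 SD, cut at about 49% in these data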;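 further: 0% = DMSO-treated RORA cells and 100% = added signal equal to DMSO minus mock-transfected cells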
BAP1 block = blocks human BAP1 ubiquitin-AMC hydrolysis; recombinant BAP1, Ub-AMC hydrolysis fluorescence kinetic; active compounds read low; AID 436; actives 0.48% (n = 72,000); activity remaining (% of control), % at 20 µM;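 active means activity remaining at or below 50% of control, provided the compound also passes the data quality filters; inactive means the rest, including low values that fail the filters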;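 further: 100% = DMSO wells rate and 0% = substrate alone blank rate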
SF1 activator = activators of human nuclear receptor SF-1. actives 1.9% (n = 65,000). activation, % at 10 µM. CHO-K1 Gal4-SF-1 LBD luciferase reporter; % increase over DMSO SF-1-specific signal. Q13285;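 active means activation above the mean activation of all tested compounds plus 3 SD, cut at about 50% in these data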
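Compound – one dose, 10 µM compound, 1% DMSO · Test system – transient Gal4-SF-1 LBD reporter, CHO-K1 · Input – 4,000 cells in each well · Read-out basis – percent activation relative to DMSO median and mock-transfected background · Replicates – single measurement per compound · Technique – steady-glow luciferase luminescence, read after 15 min reagent incubation · Timing – 20 h compound treatment, 37 °C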
Ec RNAP inh = Escherichia coli RNA polymerase inhibition | P0A8V2 | E. coli RNA polymerase, fluorescence transcription assay | inhibition, %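 (tested at 10 µM)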 | actives 0.2% (n = 62,000); in the data active means inhibition above about 20%;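 further: 0% = enzyme without compound and 100% = no enzyme blank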
Starred values were filed as active, the others as inactive; . = no result shown.

SMILES | JNK3 blocker | RORA act | BAP1 block | SF1 activator | Ec RNAP inh
COc1ccc(CNC(=O)c2nnn(Cc3ccc(OC)cc3)c2N)cc1 | -7 | 15 | 106 | 12 | 8
O=C(O)c1cccc(OCc2ccccc2Cl)c1 | -3 | 24 | 75 | 80* | 8
CCn1c(SCC(=O)c2cccs2)nnc1-c1ccco1 | 0 | 7 | 105 | 54* | 6
COc1ccc(CC(=O)N2CCN(c3ccccn3)CC2)cc1OC | -3 | 0 | 95 | 6 | 4
Cc1cc(Cl)ccc1NC(=O)CSc1nnc(-c2ccncc2)n1Cc1ccco1 | . | 3 | . | 3 | 6
Cc1nc2ccc(NC(=O)N3CCCCC3)cc2s1 | 1 | 30 | 103 | 54* | -5
Cc1nc(-c2cc3ccccc3oc2=O)cc2c1c(=O)oc1ccccc12 | . | . | 257 | . | .
C=COC(=O)CSc1nc(-c2cccs2)ccc1C#N | -1 | 40 | . | 69* | -6
C=CCNc1oc(-c2ccc(OCC)cc2)nc1C#N | -4 | -13 | . | 21 | 3
COc1ccc(-n2c(C)nc3c(cnn3-c3ccc(C)c(C)c3)c2=O)cc1 | -7 | 65* | 86 | 40 | 0
CCc1ccccc1NC(=O)c1cnccn1 | 3 | 0 | 62 | -4 | 2
CCOC(=O)c1c(-c2ccco2)csc1N | -10 | -16 | 100 | 9 | 13
CCn1nnc(NC(=O)COc2ccc(C3CCCCC3)cc2)n1 | -9 | 3 | 93 | -9 | -10
O=C(CSc1nnnn1-c1ccccc1)NC(=O)Nc1ccc2c(c1)OCCO2 | . | 52* | . | 72* | 2
O=C(Nc1ccon1)c1cc(-c2ccccc2)nc2ccccc12 | 4 | -2 | 117 | 1 | 21*
CCCCCOC(=O)c1[nH]c2c(c1C)C(=O)C(C(=O)OC)C(C)C2 (stereo not drawn) | . | 31 | 117 | 38 | 4
Cc1nnc(SCC(C)C)[nH]c1=O | 0 | -5 | 98 | -2 | 2
O=C(Nc1ccc(CN2CCOCC2)cc1)c1cc2ccccc2o1 | 1 | 10 | 177 | 86* | -1
CC1(C)NC(=O)N(CC(O)COC2CCCCC2)C1=O (stereo not drawn) | 4 | 1 | 100 | -2 | 3
COc1ccc(NC(=O)c2sc(SC)nc2N)cc1 | -4 | 62* | 53 | 61* | 8
Cc1c(C(=O)Nc2ccncc2)oc2ccccc12 | 5 | 6 | 106 | 16 | 7
CCN(CC)c1ccc(NC(=O)Cn2nnc(-c3cccc(OC)c3OC)n2)c(C)c1 | 0 | -25 | 123 | -6 | 1
COc1ccc2c(c1)S/C(=C\C(=O)c1ccncc1)N2C | -8 | 58* | 74 | 46 | -1
COc1ccc2oc(=O)c(-c3csc(N)n3)cc2c1 | . | . | 60 | . | .
Cc1ccc2nc(NC(=O)C3CCCN(S(=O)(=O)c4cnc[nH]4)C3)sc2c1 (stereo not drawn) | -1 | 54* | 86 | 26 | -4
SMILES | JNK3 blocker | RORA act | BAP1 block | SF1 activator | Ec RNAP inh
COc1ccc(-c2nc(CS(=O)CC(=O)NCCC3=CCCCC3)c(C)o2)cc1 (stereo not drawn) | 1 | 26 | 96 | 22 | -2
COCCN1Cc2cccc(C(=O)NCc3ccc4c(c3)OCO4)c2C1=O | 23* | -15 | 99 | -15 | 5
CCOC(=O)C1=C(C)NC(C)=C(C(=O)OC)C1c1ccc([N+](=O)[O-])cc1 (stereo not drawn) | . | . | 82 | . | .
Cc1ccc2c(CC(=O)N3CCc4ccccc43)coc2c1 | 3 | 48 | 75 | 87* | 6
Cc1cc2n(n1)C(c1ccc(N(C)C)cc1)Nc1ccccc1-2 (stereo not drawn) | -7 | 13 | . | 75* | -8
CCC(C)c1ccc(NC(=O)c2cccnc2)cc1 (stereo not drawn) | 0 | 93* | 95 | 112* | 3
Cc1ccccc1-c1nc(CN2CCC(C(=O)NCCCN3CCOCC3)CC2)c(C)o1 | 0 | 11 | 77 | 15 | 4
O=C(Nc1cccc(NC(=O)c2cccnc2)c1)c1cccnc1 | 4 | -11 | 113 | -8 | -6
CCOC(=O)c1oc2ccccc2c1CN1CCN(c2ccccc2)CC1 | -1 | 16 | 92 | -13 | 10
CCCCc1cc(O)c(CCCC)c(O)c1 | 5 | 50* | 92 | 35 | 12
COc1cc(OC)cc(C(=O)Nc2ccc(-n3cnnn3)c(C)c2)c1 | -5 | 50* | 97 | 54* | -8
Cc1nc(SCC(=O)NCc2ccc3c(c2)OCO3)c(C#N)c2c1CCCC2 | -8 | -14 | 65 | -17 | 8
O=C(NCc1ccc(F)cc1)c1cc2n(n1)C(C(F)(F)F)CC(C1CC1)N2 (stereo not drawn) | -3 | 64* | 96 | 48 | -2
CCCCOC(=O)c1ccc(NC(=O)c2cccs2)cc1 | . | . | 122 | . | .
CCOC(=O)N1CCC2(CC1)CC(=O)c1c(ccc3oc(C(=O)O)c(C)c13)O2 | 7 | -10 | . | 0 | -2
Cc1ccc(-c2cc(C(=O)NCc3cccs3)no2)cc1 | 1 | 59* | 49 | 60* | 4
C=CCn1c(=O)c2ccccc2n2c(Sc3nnnn3-c3ccccc3)nnc12 | -10 | -6 | 103 | 6 | .
O=C(/N=C1\NC(=O)C(F)(C(F)(F)F)S1)NC1CCCCC1 (stereo not drawn) | 4 | -5 | 58 | -11 | 25*
CC1CCCCN1C(=O)c1cc(-c2ccc(Cl)c(Cl)c2)on1 (stereo not drawn) | -4 | 62* | 96 | 46 | 0
COc1ccccc1-c1cc(C(=O)NC(C)C)no1 | 0 | 33 | 101 | 69* | 5
Cc1cc(-c2ccc(Cl)cc2)n2nc(N)nc2n1 | 10 | -12 | 111 | -25 | 3
O=C(Nc1c2c(nn1-c1ccc(Cl)cc1)CS(=O)(=O)C2)c1ccc2c(c1)OCO2 | . | -3 | 75 | 10 | 3
O=C(Nc1ccc2c(c1)OCO2)c1noc2c1CCCCC2 | -1 | 14 | 110 | 18 | 7
CCN(CC)c1ccc(NC(=O)C2CC3CCC2C3)cc1 (stereo not drawn) | -11 | 55* | 92 | 50 | 7
COc1ccc(C(=O)c2ccc(OC)c(N)c2)cc1N | 0 | 66* | 94 | 42 | 4
SMILES | JNK3 blocker | RORA act | BAP1 block | SF1 activator | Ec RNAP inh
c1ccc2c(-c3nc(-c4ccncc4)no3)cccc2c1 | 6 | 25 | 191 | 74* | 3
CCCCCCNC(=O)c1c(O)c2ccccc2[nH]c1=O | -1 | 0 | 77 | -12 | 2
O=C(c1ccco1)N1CCN(C(=O)C2CCN(S(=O)(=O)c3cccc4nsnc34)CC2)CC1 | 0 | -11 | 107 | -1 | 7
O=C(O)CCC(=O)N1CCN(c2ccc(C(=O)c3ccc(F)cc3)cc2)CC1 | 2 | 15 | 80 | -11 | -5
O=C(Nc1ccncc1)c1cccs1 | 5 | -3 | 92 | 8 | 14
CCOc1ccc(NC(=O)c2ccccc2CO)cc1 | -6 | 51* | 111 | 71* | 8
CCOC(=O)CSc1nc2ccccc2c(=O)n1CCCCCC(=O)NCc1ccco1 | 23* | -7 | 90 | -1 | -7
